Assay [1] has as its target T1, Fatty-acid amide hydrolase 1 (Rattus norvegicus, UniProt P97612).
T1 sequence (P97612 whole entry): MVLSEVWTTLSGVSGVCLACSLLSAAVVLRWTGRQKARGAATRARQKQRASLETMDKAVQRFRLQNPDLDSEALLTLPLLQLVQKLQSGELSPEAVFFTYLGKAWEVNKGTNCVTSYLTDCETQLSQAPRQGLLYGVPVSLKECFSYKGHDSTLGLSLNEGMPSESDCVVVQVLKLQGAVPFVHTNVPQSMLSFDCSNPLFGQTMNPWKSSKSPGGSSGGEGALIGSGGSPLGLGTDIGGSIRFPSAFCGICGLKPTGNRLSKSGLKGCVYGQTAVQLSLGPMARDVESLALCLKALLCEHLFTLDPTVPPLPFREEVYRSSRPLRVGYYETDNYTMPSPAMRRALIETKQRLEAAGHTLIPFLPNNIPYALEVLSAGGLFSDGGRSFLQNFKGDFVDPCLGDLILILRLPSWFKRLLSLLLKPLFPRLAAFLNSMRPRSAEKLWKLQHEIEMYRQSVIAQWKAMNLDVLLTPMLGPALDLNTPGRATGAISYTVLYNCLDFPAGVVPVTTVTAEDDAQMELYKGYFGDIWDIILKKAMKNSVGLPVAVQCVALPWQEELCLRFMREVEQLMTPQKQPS
As to the kind of experiment: Fatty acid amide hydrolase inhibitory activity in rat brain membrane using [3H]anandamide as a substrate. Type of assay: cell membranes. The method, boiled down:
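Membrane fractions prepared from rat brain homogenates. FAAH activity measured as hydrolysis of [3H]anandamide, radiolabelled on the ethanolamine (60 Ci/mmol), used as substrate. IC50 taken as the half-maximal concentration for inhibition of hydrolysis.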

Assay [2] deals with T1, Fatty-acid amide hydrolase 1. Put plainly: Inhibition of [3H]anandamide binding to fatty acid amide hydrolase of rat brain membrane. The method, boiled down:
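Membrane fractions prepared from rat brain homogenates; FAAH activity measured as hydrolysis of anandamide[ethanolamine-3H] (60 Ci/mmol) as substrate. Value reported as half-maximal inhibitory concentration (IC50) of FAAH activity.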

Each structure is given as a SMILES string.

The term IC50 denotes the concentration that gives 50% inhibition. A low value points to greater potency.

On to `O=C(NC1CCCCC1)Oc1ccc(/C=C\c2ccccc2)cc1`, for which the IC50 is 0.266 µM in assay [1] and 263 nM in assay [2].
Take `CCCCNC(=O)Oc1ccc2cc(Br)ccc2c1`: the IC50 in assay [2] is 759 nM.
For the compound `O=C(NC1CCCCC1)Oc1ccc2cccc(Br)c2c1`, the IC50 in assay [1] is 0.174 µM; in assay [2], 174 nM.
`CCNC(=O)Oc1ccc(C)cc1`: in assay [1], the IC50 is > 30 µM.
Regarding `CCCCNC(=O)Oc1ccc(F)cc1`, the 50% inhibitory concentration (IC50) is 11.5 µM in assay [1] and 11500 nM in assay [2].
As for `Cc1ccc(OC(=O)NC2CCCCC2)cc1`, the IC50 in assay [2] was 5370 nM.
For `O=C(NC1CCCCC1)Oc1cccc(-c2ccccc2)c1`, in assay [2], the IC50 is 63.1 nM.
For the compound `S=C(NC1CCCCC1)Oc1ccc2ccccc2c1`, the IC50 in assay [1] is > 30 µM.
Take `S=C(NC1CCCCC1)Sc1ccc2ccccc2c1`: the IC50 in assay [1] is > 30 µM.
As for `CCCCCc1cccc(OC(=O)NC2CCCCC2)c1`, the IC50 in assay [1] is 0.188 µM; in assay [2], 186 nM.
With `CCCCNC(=O)Oc1ccc(OCc2ccccc2)cc1`, the IC50 in assay [1] was 0.39 µM; in assay [2], 389 nM.
In the case of `O=C(NC1CCCCC1)Oc1ccc(-c2ccccc2)cc1`, the IC50 in assay [2] was 2290 nM.
Consider `O=C(Cc1ccc2ccccc2c1)NC1CCCCC1`, for which the IC50 in assay [1] is > 30 µM.
Turning to `CCCCCCOC(=O)NC1CCCCC1`, the half-maximal inhibitory concentration (IC50) in assay [1] is 3.76 µM. That is a single-digit micromolar value.
In assay [2], `O=C(NC1CCCCC1)Oc1ccc(/C=C/c2ccccc2)cc1` had an IC50 of 3310 nM.
As for `O=C(NC1CCCCC1)Oc1ccc2ccccc2c1`, in assay [2], the IC50 was 324 nM.
Consider `Cc1cccc(OC(=O)NC2CCCCC2)c1`, for which the IC50 in assay [1] was 0.808 µM; in assay [2] it was 813 nM.
Turning to `O=C(NC1CCCCC1)Oc1ccccc1`, the values for the IC50 in assay [1] and in assay [2] were 3.78 µM and 3800 nM, respectively.
Take `O=C(Nc1cccc(-c2ccccc2)c1)OC1CCCCC1`: the IC50 in assay [1] was > 30 µM.
As to `O=C(NC1CCCCC1)OCCCCCc1ccccc1`, in assay [1], the IC50 was > 30 µM.
In assay [1], `CNC(=O)Oc1ccc2ccccc2c1` displayed an IC50 of 18.3 µM.
Consider `O=C(Nc1ccc2ccccc2c1)NC1CCCCC1`, for which, in assay [1], the IC50 is > 30 µM.
On the same count and under the same terms, in the case of `O=C(NC1CCCCC1)Sc1ccc2ccccc2c1` it was 15.6 µM.
On to `CCc1ccc2cc(OC(=O)NC3CCCCC3)ccc2c1`, for which the IC50 in assay [1] is 3.53 µM; in assay [2], 3550 nM.
With `S=C(Nc1ccc2ccccc2c1)NC1CCCCC1`, the IC50 in assay [1] was > 30 µM.
With `CNC(=O)Oc1cccc2ccccc12` [CARBARIL], the IC50 in assay [1] was > 30 µM.

The values above are taken from ChEMBL document CHEMBL1145785, “Design, synthesis, and structure-activity relationships of alkylcarbamic acid aryl esters, a new class of fatty acid amide hydrolase inhibitors” (J Med Chem, 2003).
